Sampled rows, rich in hits. Any-hit rate of the full collection: about 6.9%.
FAK inh: inhibitors of human focal adhesion kinase; Q05397; biochemical FAK kinase activity assay; inhibition, %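 (tested at 7 µM)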; actives 0.84% (n = 97,000); AID 727; in the data active means inhibition above about 19%;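 further: 0% = DMSO and 100% = reference compound high control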
Target sequence (Q05397 whole entry, looked up): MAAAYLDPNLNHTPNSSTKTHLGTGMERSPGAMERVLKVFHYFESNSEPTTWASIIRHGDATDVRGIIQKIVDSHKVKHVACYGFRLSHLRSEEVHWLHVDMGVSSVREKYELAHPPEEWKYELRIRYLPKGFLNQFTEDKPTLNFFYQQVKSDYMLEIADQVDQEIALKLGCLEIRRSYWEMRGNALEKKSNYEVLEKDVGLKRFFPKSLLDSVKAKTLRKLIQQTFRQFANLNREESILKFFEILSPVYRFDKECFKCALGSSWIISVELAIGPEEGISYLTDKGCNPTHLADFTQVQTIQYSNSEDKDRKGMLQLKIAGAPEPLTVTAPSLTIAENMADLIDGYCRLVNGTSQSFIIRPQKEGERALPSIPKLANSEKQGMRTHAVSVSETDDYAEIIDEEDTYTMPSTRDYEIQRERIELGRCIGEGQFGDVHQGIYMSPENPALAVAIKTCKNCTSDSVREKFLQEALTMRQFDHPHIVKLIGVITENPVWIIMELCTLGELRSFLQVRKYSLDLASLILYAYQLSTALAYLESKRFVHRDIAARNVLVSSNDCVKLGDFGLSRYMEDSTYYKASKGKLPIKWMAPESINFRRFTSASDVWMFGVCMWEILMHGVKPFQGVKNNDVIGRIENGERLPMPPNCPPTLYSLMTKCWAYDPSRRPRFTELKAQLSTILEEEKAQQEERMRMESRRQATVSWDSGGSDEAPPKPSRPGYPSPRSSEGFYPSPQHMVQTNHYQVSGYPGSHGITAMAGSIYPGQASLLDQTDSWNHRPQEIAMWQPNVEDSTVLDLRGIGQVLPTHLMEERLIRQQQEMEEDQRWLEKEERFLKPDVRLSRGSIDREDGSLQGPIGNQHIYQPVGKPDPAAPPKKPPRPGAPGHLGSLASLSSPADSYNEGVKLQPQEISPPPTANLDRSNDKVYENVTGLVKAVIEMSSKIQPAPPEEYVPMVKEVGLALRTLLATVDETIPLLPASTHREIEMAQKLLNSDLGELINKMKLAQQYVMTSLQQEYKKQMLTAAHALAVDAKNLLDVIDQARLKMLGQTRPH
Ecoli tolC: growth inhibitors of E. coli BW25113 tolC mutant | AID 573 | growth inhibition, % at 10 µM (by protocol) | actives 2.2% (n = 65,000) | OD615;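 active means growth inhibition at or above a cutoff equal to the mean over every tested compound plus 3 SD, cut at about 60% in these data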;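 further: growth measured after 20 h incubation at 37 °C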
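Test system – E. coli BW25113 ΔtolC::kan, tolC deletion mutant strain · Detection – OD at 615 nm · Buffer or medium – LB with kanamycin 50 µg/mL · Times – 20 h compound exposure of bacteria at 37 °C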
PostGolgi ctrl: inhibits growth of the yeast control strain. efflux-deficient yeast background strain, growth absorbance A615, 16 h. inhibition, % at 10 µM. actives 5% (n = 98,000). AID 738
PTK2B oligo ant: blocks oligomerization of human Pyk2 in cells | Q14289 | Q293 cells, Pyk2 FERM NanoBiT luminescence; stronger effect = lower value | z-score (the deposit names both 25 µM and 10 µM) | actives 0.83% (n = 99,000) | AID 1347419;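 active means Z-score of -3 or lower, scaled per plate to the spread of control and sample wells; inactive means z-score above -3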;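 further: negative z-score means lost luminescence so less FERM oligomerization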
PostGolgi yeast: growth inhibition of a yeast mutant, post-Golgi transport screen; post-Golgi transport phenotypic cell assay; inhibition, % at 10 µM; actives 0.9% (n = 98,000);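 further: yeast cells grown in 1536-well plates; yeast grown about 18 h at 30C before absorbance read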
Candida biofilm: kills Candida albicans biofilms | C. albicans biofilm + clotrimazole, Alamar Blue | inhibition, % at 6 µM | actives 0.14% (n = 85,000);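 active means inhibition above 20%; inactive means inhibition below 20%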;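 further: preformed 24 hr biofilms exposed to compound for 48 hr; 0% = biofilm without compound and 100% = blank killed by clotrimazole plus chlorhexidine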
* hit, by the source's call; . = no result shown. Unless noted, no stated cut-off is given here; in the data, active means inhibition above about 30%; inactive means the rest.

SMILES	FAK inh	Ecoli tolC	PostGolgi ctrl	PTK2B oligo ant	PostGolgi yeast	Candida biofilm
Cc1cc(NS(=O)(=O)c2ccccc2)cc(Cl)c1O	18	16	12	-0.59	1	4
Cc1ccc(-n2c(Cc3cccn3C)nnc2SCC(=O)NCc2ccc3c(c2)OCO3)cc1	-1	30	32*	-0.38	7	0
CC(C)C(NC(=O)C1CCCCC1)C(=O)NCc1ccccn1 (centres undefined)	-5	-18	6	0.16	21	-1
CC(=O)Nc1c(O)[nH]c2ccccc12	0	-24	5	0.41	-20	6
CCOc1ccccc1OCCCC(=O)Nc1ccc(OC)nc1	.	-3	0	0.53	-8	4
O=C(CN1C(=O)C2C3C=CC(C3)C2C1=O)N1CC(=O)N(CCc2ccccc2)C(=O)C1 (centres undefined)	-2	-24	6	0.27	17	3
CCOc1ccc(NS(=O)(=O)c2ccc(N)cc2)cc1	0	.	-8	-0.36	-3	1
CCn1c2ccccc2c2nnc(SCc3ccc(C(=O)OC)o3)nc21	1	26	42*	-0.68	-4	4
COc1cccc(OC)c1-c1nn2c(-c3ccccc3Cl)nnc2s1	-3	20	38*	-3*	-3	7
O=C(CN(C(=O)Cn1nnc(-c2cccs2)n1)c1ccc2c(c1)OCCO2)NCc1ccccc1	4	.	6	-3*	-2	6
O=C(NCCCc1ccccc1)c1ccccc1O	0	67*	8	0.15	-11	2
O=S(=O)(Cc1ccccc1Cl)N1CCN(Cc2ccc3c(c2)OCO3)CC1	1	23	35*	-0.25	89*	.
c1cnc(SCCOc2ccc3c(c2)CCC3)nc1	2	.	9	-0.4	-8	46*
CCN1c2ccccc2-c2nc3ccccc3n2C1c1ccccn1 (centres undefined)	5	33	40*	0.82	-9	.
Cc1c(Nc2nc3ccccc3nc2N2CCN(c3ccccc3)CC2)c(=O)n(-c2ccccc2)n1C	1	11	34*	-2	2	1
COc1ccc(-c2cc(C(F)(F)F)nc(S(C)(=O)=O)n2)cc1	0	.	62*	0.04	68*	.
COc1ccc(-c2c(C)n([O-])c(C)c(C)[n+]2=O)cc1OC	-2	-16	-4	0.14	22	2
c1ccc2c(-c3c[nH]c4ccccc34)c3ccccc3nc2c1	2	.	50*	-2.1	1	.
O=C(Nc1ccc(F)cc1)N(CCCN1CCOCC1)Cc1cc2cc3c(cc2[nH]c1=O)OCCO3	7	8	40*	0.52	2	10
Cc1onc(-c2ccccc2)c1C(=O)Nc1cccc(OC(C)C)c1	2	40	33*	-0.48	1	.
CCOC(=O)c1cc2sc(C)cc2n1CC(=O)N1CCc2ccccc21	-1	-24	5	-0.44	-2	-1
CCNC(=O)COc1cc(C)c(Cl)c(C)c1	-1	.	-1	0.85	5	-1
O=C(CSc1nnc(Cc2ccccc2)n1Cc1ccco1)NC12CC3CC(CC(C3)C1)C2	2	83*	18	-2.2	-8	4
COC(=O)c1nn(-c2ccccc2)c(Cl)c1/C=N/OC(=O)c1ccc(Cl)c(Cl)c1	-3	.	1	2.5	5	.
Cc1cc(C)n(-c2ccc(C(=O)C(C#N)c3nc4ccccc4n3C)cc2)n1 (centres undefined)	9	-10	33*	-1.7	13	8
SMILES	FAK inh	Ecoli tolC	PostGolgi ctrl	PTK2B oligo ant	PostGolgi yeast	Candida biofilm
CCOC(=O)c1oc2ccccc2c1N	-1	.	3	0.84	6	9
CN(CC(=O)N1CCN(c2cccc(Cl)c2)CC1)S(=O)(=O)c1cnc[nH]1	.	.	.	.	.	-2
COCCNC(=O)CN(Cc1ccc2c(c1)OCO2)C(=O)CCC(=O)Nc1nccs1	0	-9	6	1.8	-1	10
C=CCn1c(N)c(C(=O)OCCC)c2nc3ccccc3nc21	-1	38	14	-1.3	-4	-2
O=c1[nH]c(Nc2nc3ccccc3o2)nc2c1CCCC2	0	-1	22	-3.3*	-17	7
COc1ccc(C2=NC(C(F)(F)F)(C(F)(F)F)c3c(n(C)c(=O)n(C)c3=O)N2)cc1	5	.	9	-0.78	92*	.
CNCCCc1[nH]nc(N)c1C#N	-1	-14	-2	-0.14	0	6
